According to ChEMBL document CHEMBL1140735, “Structure-activity relationships of C6-uridine derivatives targeting plasmodia orotidine monophosphate decarboxylase” (J Med Chem, 2008):

What was measured:
CHO = test: Cytotoxicity against CHO cells; type: cell-based; details: Cricetulus griseus
Summary of the method: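 CHO cells in RPMI 1640 with 10% fetal calf serum, 25 mM HEPES and gentamicin were grown to 50% confluency. Compounds from 10 mg/mL DMSO stocks were added as a serial dilution series, with DMSO-only controls. After 48 h, MTT was added for 1 h and formazan dissolved in DMSO. Absorbance at 650 nm; IC50 by nonlinear regression of dose–response.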

Plasmodium falciparum [1] = test: Antimalarial activity against Plasmodium falciparum 3D7; type: functional, organism-based
Summary of the method: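 Parasites grown in human O+ erythrocytes in RPMI 1640 with 10% human serum and 50 µM hypoxanthine. Compounds from 10 mg/mL DMSO stocks were serially 2-fold diluted and added to culture at 2% hematocrit and 2% parasitemia. Incubation was 48 h at 37 °C under 95% N2/3% CO2/2% O2.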

[2] = Inhibition of Plasmodium falciparum ODCase
[3] = Inhibition of Plasmodium vivax ODCase
Summary of the method: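 Calorimetric assay of P. vivax ODCase: enzyme (50 or 70 nM) was mixed with inhibitor (40–250 µM) in 50 mM Tris with 1 mM DTT, and activity was started by a single OMP injection to a final 12 µM. Competitive Ki was determined. For time-dependent inactivation, 50 µM enzyme was incubated at 25 °C in Tris pH 8.0 with 37.5–75 mM inhibitor for 1–48 h, then diluted 1000-fold and assayed.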

[4] = Inhibition of Methanobacterium thermoautotrophicum ODCase; set-up: species or system Methanothermobacter thermautotrophicus
[5] = test system: Methanothermobacter thermautotrophicus
Plasmodium falciparum [6] = test system: Plasmodium falciparum
[7] = Stability assessed as half life of hydrolysis; type: physicochemical

Structure (SMILES) | IC50 (Plasmodium falciparum [1]) | IC50 (CHO) | other results
Cc1cc(=O)[nH]c(=O)n1[C@@H]1O[C@H](COP(=O)(O)O)[C@@H](O)[C@H]1O |  |  | Ki [2]: 34.1 µM; Ki [3]: 22.4 µM
[N-]=[N+]=Nc1cc(=O)[nH]c(=O)n1[C@@H]1O[C@H](COP(=O)(O)O)[C@@H](O)[C@H]1O |  |  | Ki [4]: 0.19 µM; Ki [2]: 2 µM; KI [5]: 0.63 µM; Kinact [5]: 61.2 h⁻¹; KI (Plasmodium falciparum [6]): 7.3 µM; Kinact (Plasmodium falciparum [6]): 0.35 h⁻¹
N#Cc1cc(=O)[nH]c(=O)n1[C@@H]1O[C@H](COP(=O)(O)O)[C@@H](O)[C@H]1O |  |  | half-life [7]: 5 h; Ki [3]: 62 µM
O=c1cc(I)n([C@@H]2O[C@H](CO)[C@@H](O)[C@H]2O)c(=O)[nH]1 | 6.2 µM | 366 µM | 

Continued, in another order:

IC50 (Plasmodium falciparum [1]) | Structure (SMILES) | IC50 (CHO) | other results
31.7 µM | CN(C)c1cc(=O)[nH]c(=O)n1[C@@H]1O[C@H](CO)[C@@H](O)[C@H]1O | 68.3 µM | 
530 µM | Cc1cc(=O)[nH]c(=O)n1[C@@H]1O[C@H](CO)[C@@H](O)[C@H]1O | > 1160 µM | 
1230 µM | [N-]=[N+]=Nc1cc(=O)[nH]c(=O)n1[C@@H]1O[C@H](CO)[C@@H](O)[C@H]1O | > 1500 µM | 
446 µM | N#Cc1cc(=O)[nH]c(=O)n1[C@@H]1O[C@H](CO)[C@@H](O)[C@H]1O | > 1500 µM | 
28.5 µM | CNc1cc(=O)[nH]c(=O)n1[C@@H]1O[C@H](CO)[C@@H](O)[C@H]1O | 71.9 µM | 
> 1500 µM | Nc1cc(=O)[nH]c(=O)n1[C@@H]1O[C@H](CO)[C@@H](O)[C@H]1O | > 1500 µM | 
